Arr AP2 block – blocks beta-arrestin peptide binding to AP2 adaptin. FITC-arrestin peptide / GST-AP2 beads, flow cytometry; AP2 beta2 appendage carries R879A mutation. inhibition, % at 10 µM. 340,000 compounds, 0.31% hits;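 active = inhibition above a set limit, near 3 SD of compounds lacking own fluorescence, cut at about 54% in these data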;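 note: plate controls were DMSO wells for no effect and 5 µM unlabelled arrestin peptide for full effect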
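Measured by: flow cytometry, FL1 (488/535 nm); Material: AP2 appendage R879A on GSH beads; Evaluation: percent response; Timing: pre-incubation 12 min, peptide binding 1 h, room temperature; Also added: 50 nM FITC-arrestin peptide; Medium: PBS with 0.05% Tween 20 and 0.1% BSA.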
GalR3 antag – blocks the human galanin receptor 3. inhibition, % at 3 µM. O60755. HEK293 GalR3-CNG cAMP membrane potential fluorescence; galR3 body fused to GalR1 C-terminus. AID 651719. 360,000 compounds, 0.44% hits;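 active = inhibition above the screen-wide average plus 3 SD, cut at about 13% in these data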;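 note: forskolin and galanin both at EC90 stimulate the cells; cAMP rise reported by CNG channel membrane potential dye signal; 0% = forskolin plus galanin with DMSO and 100% = forskolin alone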
NPR2 activator – GC-B (human) receptor activation. HEK293-GC-B cells, CNP EC30, cGMP TR-FRET; 0% at EC30 CNP, 100% saturating CNP. activation, % at 10 µM. 370,000 compounds, 0.11% hits. P20594;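 active = activation at 10 µM reaching about 35% in either raw or pattern-adjusted values, limit read from the data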
NPR1 activator – GC-A (human) enzyme activation; HEK293 GC-A cells, cGMP TR-FRET, EC30 ANP; 0% at EC30 ANP, 100% saturating ANP; 370,000 compounds, 0.14% hits; P16066; activation, % at 10 µM; in the data active = activation above about 40%
GalR3 antag conf – confirmation of human galanin receptor 3 antagonists | shares compounds with GalR3 antag | HEK293 GalR3 CNG cAMP biosensor, membrane potential fluorescence; galR3 fused to GalR1 carboxy tail; challenged with forskolin and galanin at EC90 | inhibition, % at 3 µM | 1,600 compounds, 59% hits | AID 652245;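 active = inhibition above the primary screen's cutoff, the mean inhibition of all screened compounds plus 3 SD, cut at about 13% in these data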;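 note: 0% = forskolin plus galanin and 100% = forskolin alone with DMSO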
HEK-CNG parental – parental cell agonism counter-screen for GalR3 antagonists | shares compounds with GalR3 antag | HEK293-CNG parental cells, cAMP membrane potential fluorescence; normalised: DMSO wells 0%, forskolin wells 100% | activation, % at 3 µM | 1,600 compounds, 10% hits; in the data active = activation above about 1.3%
* = called active by the depositor. Shown are actives, neighbours in structure and some others; about 0.94% of the full set was active somewhere.

Results for COc1cc([N+](=O)[O-])cc(/C=N/NC(=O)c2cccnc2)c1O ?
Arr AP2 block: 14; GalR3 antag: 54*; NPR2 activator: -1; NPR1 activator: 2; GalR3 antag conf: 7; HEK-CNG parental: 0

What do the screens show for `C=CCN1[C@H](C)COc2cc(N3CCSCC3)ccc2S1(=O)=O`?
NPR2 activator: -6; NPR1 activator: -5

What do the screens show for `CCCNC(=O)c1noc2c1CCc1ccccc1-2`?
Arr AP2 block: -13; GalR3 antag: 1; NPR2 activator: -6; NPR1 activator: 2

What do the screens show for `CCOC(=O)C1=C(COC(=O)c2ccc(C)s2)NC(=O)NC1C` (centres undefined)?
Arr AP2 block: 31; GalR3 antag: -2; NPR2 activator: 13; NPR1 activator: 9

Results for COc1ccccc1CN1CC(C(=O)NCc2cc(F)ccc2C)CCC1=O (centres undefined) ?
Arr AP2 block: -14; GalR3 antag: -10; NPR2 activator: 1; NPR1 activator: 6

Results for COc1cc(OC)cc(C(=O)NCC(=O)NCCN2C(=O)S/C(=C\c3ccc4c(c3)OCO4)C2=O)c1 ?
Arr AP2 block: 6; GalR3 antag: 13*; NPR2 activator: -9; NPR1 activator: -13; GalR3 antag conf: 10; HEK-CNG parental: 0

What do the screens show for `CCCn1nc(C(=O)NNC(=O)CCCOc2ccc(C)cc2)c2ccccc2c1=O`?
Arr AP2 block: -2; GalR3 antag: 86*; NPR2 activator: -6; NPR1 activator: -1; GalR3 antag conf: 90*; HEK-CNG parental: 1

What do the screens show for `CCOC(=O)c1cc(=O)[nH]c2ccccc12`?
Arr AP2 block: 29; GalR3 antag: -4; NPR2 activator: 1; NPR1 activator: 2

Results for COc1ccccc1NC(=S)NC(=O)c1c(-c2ccccc2Cl)noc1C ?
Arr AP2 block: -1; GalR3 antag: 15*; NPR2 activator: -5; NPR1 activator: 2; GalR3 antag conf: 6; HEK-CNG parental: 0

What do the screens show for `CC(C)CCc1noc(CN(C)CCC2CCOCC2)n1`?
Arr AP2 block: 34; GalR3 antag: -6; NPR2 activator: 0; NPR1 activator: 4

What do the screens show for `CCc1onc(C)c1C(=O)Nc1ccc2c(c1)OCO2`?
Arr AP2 block: 4; NPR2 activator: 2; NPR1 activator: 1; GalR3 antag conf: 5; HEK-CNG parental: 0

Results for CCN1C(=C(C#N)C#N)C=Cc2cc(C)ccc21 ?
Arr AP2 block: 3; GalR3 antag: -2; NPR2 activator: 9; NPR1 activator: 12

How did O=S(=O)(c1ccccc1)N1CCC(O)(CSc2ccc(Cl)cc2)CC1 do in these assays?
Arr AP2 block: 27; GalR3 antag: 93*; NPR2 activator: -1; NPR1 activator: 2; GalR3 antag conf: 108*; HEK-CNG parental: -1

How did Brc1cccc(CNCc2ccncc2)c1 do in these assays?
Arr AP2 block: 20; GalR3 antag: -6; NPR2 activator: -3; NPR1 activator: -2

How did COc1ccc(-c2noc(CCCCC(=O)N3CCN(c4cc(C)ccc4C)CC3)n2)cc1 do in these assays?
Arr AP2 block: 32; GalR3 antag: 97*; NPR2 activator: 0; NPR1 activator: -3; GalR3 antag conf: 105*; HEK-CNG parental: -1

What do the screens show for `COc1ccccc1N(C)S(=O)(=O)c1ccc(Cl)c(C(=O)NNC(=O)c2ccccc2O)c1`?
Arr AP2 block: -12; GalR3 antag: 1; NPR2 activator: -1; NPR1 activator: 5

What do the screens show for `COc1ccccc1CNS(=O)(=O)c1ccc(F)cc1Br`?
GalR3 antag: -6; NPR2 activator: 1; NPR1 activator: -3

What do the screens show for `Cc1ccc(-n2c(SCC(=O)Nc3ccc(OCc4ccccc4)cc3)nnc2-c2ccco2)cc1`?
NPR2 activator: 0; NPR1 activator: -1

Results for CCCCOc1ccc([N+](=O)[O-])cc1C(=O)O ?
Arr AP2 block: 18; GalR3 antag: 17*; NPR2 activator: 2; NPR1 activator: 3; GalR3 antag conf: 2; HEK-CNG parental: 0

Screening data: PubChem, several laboratories
